Data from article PMC7072008 (ACS infectious diseases, 2020).
Where two headings read alike, the source gives them in different places.

Tests used:
[1] = target: T1, hGR (Homo sapiens, UniProt P00390); assay: Inhibition of human glutathione reductase; assay type: biochemical; settings: for IC50: read-out: hGR IC50; for hGR IC50 fold higher than for TGR: selectivity TGR versus hGR; for Inhibition of hGR: at 2 mM (concentrations as high as 2 mM)
T1 sequence (P00390 44-522): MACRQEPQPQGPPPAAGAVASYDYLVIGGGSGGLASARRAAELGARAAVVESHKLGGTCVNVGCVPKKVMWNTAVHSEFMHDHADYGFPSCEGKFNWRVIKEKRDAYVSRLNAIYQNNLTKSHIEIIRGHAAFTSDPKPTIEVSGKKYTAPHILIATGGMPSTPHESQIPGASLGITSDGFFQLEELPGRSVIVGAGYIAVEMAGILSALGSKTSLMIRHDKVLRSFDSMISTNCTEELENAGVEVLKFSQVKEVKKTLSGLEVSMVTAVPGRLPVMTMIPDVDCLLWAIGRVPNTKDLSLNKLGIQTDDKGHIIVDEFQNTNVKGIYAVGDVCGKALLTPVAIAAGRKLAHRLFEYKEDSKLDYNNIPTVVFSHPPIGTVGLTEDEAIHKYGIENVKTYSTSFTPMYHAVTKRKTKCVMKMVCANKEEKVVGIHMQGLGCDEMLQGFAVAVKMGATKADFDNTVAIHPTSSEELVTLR

[2] = tested on: Schistosoma mansoni TGR; settings: read-out: TGR IC50 qHTS, cited from earlier work
[3] = target: T2, TGR (DTNB reducing activity) (Schistosoma mansoni, UniProt Q962Y6); assay: TGR inhibition confirmatory assay, DTNB reduction; assay type: biochemical
T2 sequence (Q962Y6 1-598): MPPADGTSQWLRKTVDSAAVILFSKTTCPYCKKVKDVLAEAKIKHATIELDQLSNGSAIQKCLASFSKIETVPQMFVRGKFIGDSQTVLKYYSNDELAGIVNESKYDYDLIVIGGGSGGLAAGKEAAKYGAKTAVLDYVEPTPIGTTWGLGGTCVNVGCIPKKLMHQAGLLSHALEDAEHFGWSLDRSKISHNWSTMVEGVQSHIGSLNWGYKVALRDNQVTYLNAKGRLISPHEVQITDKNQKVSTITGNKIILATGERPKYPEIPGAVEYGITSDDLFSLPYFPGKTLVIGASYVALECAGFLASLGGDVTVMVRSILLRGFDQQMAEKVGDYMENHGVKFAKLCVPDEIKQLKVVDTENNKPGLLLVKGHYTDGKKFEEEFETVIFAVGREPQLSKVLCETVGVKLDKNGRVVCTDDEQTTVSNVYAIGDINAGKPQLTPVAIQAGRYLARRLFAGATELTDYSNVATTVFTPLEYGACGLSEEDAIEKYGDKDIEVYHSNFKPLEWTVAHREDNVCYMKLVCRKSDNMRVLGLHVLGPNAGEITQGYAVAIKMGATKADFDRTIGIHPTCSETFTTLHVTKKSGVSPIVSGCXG

[4] = target: T3, TGR (GSSG reducing activity) (Schistosoma mansoni, UniProt Q962Y6); assay: TGR inhibition assay, GSSG reduction; assay type: biochemical; settings: read-out: IC50 (GSSG); GSSG as substrate
T3 sequence (Q962Y6 1-598): T2 sequence (Q962Y6 1-598)
Summary of the method: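 Recombinant wild-type S. mansoni TGR (selenoprotein) was expressed in E. coli BL21 (DE3) with a His-SUMO tag. The tag was removed, leaving Gly-Ser-His at the N-terminus. Inhibition was measured as enzymatic GSSG reduction, run in triplicate.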

[5] = tested on: S. mansoni juvenile worms; assay: Ex vivo juvenile worm killing, continuous exposure; design: species or system Schistosoma mansoni
[6] = cited from earlier work
[7] = tested on: S. mansoni adult worms; assay: Brief; design: species or system Schistosoma mansoni
[8] = tested on: S. mansoni schistosomula; assay: Schistosomula; design: species or system Schistosoma mansoni
[9] = tested on: S. mansoni adult worms; assay: Ex vivo adult worm killing, continuous exposure; design: species or system Schistosoma mansoni; settings: for LD50 against S. mansoni adult worms: 5 days incubation, media and compounds replaced daily
[10] = target: T4, TGR (Schistosoma mansoni, UniProt Q962Y6); assay: NADPH oxidase activity of inhibited TGR; assay type: biochemical; settings: for H2O2 production compared with untreated TGR: Amplex Red and horseradish peroxidase; for Decrease of NADPH consumption compared with uninhibited TGR: after treatment and desalting
T4 sequence (Q962Y6 1-598): T2 sequence (Q962Y6 1-598)

[11] = tested on: Vero cells
[12] = tested on: S. japonicum adult worms; assay: Ex vivo adult worm killing, continuous exposure; settings: 12.5 μM, 120 h
[13] = target: T4, TGR; assay: TGR dimer/monomer analysis by native PAGE; settings: native PAGE after reaction with compound
[14] = tested on: S. haematobium adult worms; assay: Ex vivo adult worm killing, continuous exposure; settings: 10 μM
[15] = target: TGR activities (DTNB and GSSG reduction) in S. mansoni adult worms (Schistosoma mansoni, UniProt Q962Y6); assay: TGR activity in homogenates of treated worms; settings: worms cultured in 50 μM compound, harvested before any worm death
Summary of the method: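 Adult S. mansoni from infected Swiss-Webster mice, about 10 worm pairs per 1 mL RPMI with 10% FCS, 10 mM glutamine and penicillin/streptomycin, pre-cultured 24 h. Exposed to 50 μM compound in DMSO, refreshed daily; DMSO controls. Worms collected at set times, washed, homogenized and centrifuged; protein measured. NADPH-dependent DTNB and GSSG reduction assayed in triplicate versus time-matched controls.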

[16] = tested on: parasites; settings: 5 μM (physiological concentration); cited from earlier work
[17] = tested on: schistosomes; settings: cited from earlier work
[18] = target: T4, TGR; assay: NADPH-dependence and reversibility of TGR inhibition; assay type: biochemical; settings: for Reversibility of TGR inhibition: incubation with NADPH, activity 30 minutes and 3 hours after desalting
[19] = tested on: Schistosoma mansoni; settings: overnight exposure; cited from earlier work
[20] = PubChem BioAssay, ref AID485364
[21] = read-out: IC50 (DTNB), DTNB as substrate
[22] = read-out: TGR IC50 Confirm, confirmatory assay
[23] = 20 μM, then 5 days in media without compound
[24] = 50 μM, then 5 days in media without compound
[25] = 100 μM, then 5 days in media without compound

Structure (SMILES)	IC50 [2, 20] [nM]	IC50 [3, 21] [nM]	IC50 [3, 22] [nM]	IC50 [4] [nM]	S. mansoni adult worm killing after 1 hr exposure [7, 23]	Sm Somula, dead ([8]; 10 μM, 24 h)	LD50 against S. mansoni adult worms [9] [µM]	Inhibition of hGR [1]	further results
COc1ccc([N+](=O)[O-])c(S(=O)(=O)c2ccc(Cl)cc2)n1 [Compound 5, TRi-1]	100	60 ± 10	60	50 ± 10	about 10%	10 μM 24 h 100% d^‡	10.1		IC50 [1]: 104000 nM; hGR IC50 fold higher than for TGR [1]: 1700 fold; Sm juvenile, dead ([5]; 10 μM, 120 h): 10 μM 120 h 57% d^‡; Tolerability in animal models ([6]; in vivo): well tolerated; S. mansoni adult worm killing after 1 hr exposure [7, 24]: 60%
CCN(c1ccccc1)S(=O)(=O)c1ccc(NC(=O)c2nc(S(C)(=O)=O)ncc2Cl)cc1 [Compound 2]	398	210 ± 20	210	230 ± 30	40%	10 μM 24 h 100% d^‡	9.07	did not inhibit	Sm juvenile, dead ([5]; 10 μM, 24 h): 10 μM 24 h 100% d^‡
Oc1ccc(CNc2cccc(C(F)(F)F)c2)c2cccnc12 [Compound 7]	316	90 ± 20	90	130 ± 30	10%		18.2	did not inhibit	H2O2 production compared with untreated TGR [10]: less H2O2 than untreated TGR; Induction of NADPH oxidase activity in TGR (NADPH consumption, superoxide production) ([10]; TGR 500 nM, NADPH 100 μM, 30 min, 20 μM for 1, 2, 5-8, 50 μM for 3 and 4, desalted): lowest NADPH oxidase activity; Decrease of NADPH consumption compared with uninhibited TGR [10]: about 50%; Cytotoxicity against mammalian cells compared with schistosome worms [11]: notable exception; Adult worms Sj, dead [12]: 12.5 μM 120 h no killing; Sm juvenile, dead ([5]; 12.5 μM, 120 h): 12.5 μM 120 h 8% d^‡; S. mansoni adult worm killing after 1 hr exposure [7, 25]: 80%; Sm Somula, dead ([8]; 12.5 μM, 120 h): 12.5 μM 120 h 61% d^‡; Adult worms Sm, dead ([9]; 12.5 μM, 120 h): 12.5 μM 120 h 43% d^‡
O=[N+]([O-])c1ccc2c(c1)S(=O)(=O)C=C2 [Compound 4, Stattic]		2010 ± 140	2010	2200 ± 200	about 10%	10 μM 24 h 100% d^‡	7.08		IC50 [1]: 30700 nM; hGR IC50 fold higher than for TGR [1]: 15 fold; IC50 ([2]; ref Li et al. 2015 [18]): 5440 nM; Monomer formation of TGR [13]: No evidence for monomer formation; Sm juvenile, dead ([5]; 10 μM, 72 h): 10 μM 72 h 100% d^‡; Tolerability in animal models ([6]; animal models of different diseases): well tolerated; S. mansoni adult worm killing after 1 hr exposure [7, 24]: 100%; Adult worms Sm, dead ([9]; 10 μM, 144 h): 10 μM 144 h 76% d^‡
Cc1c(-c2cnccn2)ssc1=S [oltipraz, reference compound]							2		
O=c1c(Cl)c(-n2cc(CO)nn2)cnn1-c1ccccc1 [Compound 3]		2840 ± 80	2840	2490 ± 110	about 10%	10 μM 24 h 100% d^‡	4.9	19%	Adult worms Sh, dead ([14]; 96 h): 10 μM 96 h 100% d^‡; IC50 ([2]; ref Li et al. 2015 [18]): 6300 nM; Sm juvenile, dead ([5]; 10 μM, 48 h): 10 μM 48 h 100% d^‡; S. mansoni adult worm killing after 1 hr exposure [7, 24]: 80%; Adult worms Sm, dead ([9]; 10 μM, 72 h): 10 μM 72 h 100% d^‡
CCOC(=O)C(C(=O)OCC)c1cc(Br)c2noc3c2c1C(=O)c1ccccc1-3 [Compound 6]	631	140 ± 10	140	150 ± 20				25%	Inhibition of TGR activity (DTNB and GSSG reduction) in worm homogenates [15]: ~ 60%; S. mansoni adult worm killing after 1 hr exposure ([7]; all concentrations tested (10, 20, 50, 100 μM)): no worm killing
CC(=O)OC[C@H]1O[C@@H]([S-])[C@H](OC(C)=O)[C@@H](OC(C)=O)[C@@H]1OC(C)=O.CCP(CC)CC.[Au+] [auranofin]									H2O2 production compared with untreated TGR [10]: same low amounts of H2O2 as untreated TGR; Decrease of NADPH consumption compared with uninhibited TGR [10]: about 50%; Killing of parasites in culture [16]: kill parasites rapidly; Cure of infected mice [17]: partially cure infected mice; TGR inhibition in the absence of NADPH ([18]; compounds at 20 times the IC50, TGR 50 nM, incubation without NADPH, desalting): found to inhibit TGR; Reversibility of TGR inhibition [18]: irreversible inhibitors of TGR
O=C(C1CCCCC1)N1CC(=O)N2CCc3ccccc3C2C1 (stereo not shown) [praziquantel, reference compound]							0.5		LD50 of praziquantel [19]: 40 µM; S. mansoni adult worm killing after 1 hr exposure [7, 25]: 20%
COC(=O)CS(=O)(=O)c1nnc(C(Cc2ccccc2)NC(=O)OC(C)(C)C)o1 (stereo not shown) [Compound 1]		330 ± 70	330	390 ± 70	60%	10 μM 24 h 99% d^‡	8.41	did not inhibit	Adult worms Sh, dead ([14]; 144 h): 10 μM 144 h 67% d^‡; Sm juvenile, dead ([5]; 10 μM, 120 h): 10 μM 120 h 39% d^‡
COc1ccc(C(Nc2cc(C)ccn2)c2ccc3ccc(C)nc3c2O)cc1 (stereo not shown) [Compound 8]	398	130 ± 40	130	330 ± 50	10%		12.4	did not inhibit	H2O2 production compared with untreated TGR [10]: same low amounts of H2O2 as untreated TGR; Adult worms Sj, dead [12]: 12.5 μM 120 h 56% d^‡; Reversibility of TGR inhibition [18]: reversible inhibition; Sm juvenile, dead ([5]; 10 μM, 120 h): 10 μM 120 h 24% d^‡; S. mansoni adult worm killing after 1 hr exposure [7, 25]: 30%; Sm Somula, dead ([8]; 10 μM, 120 h): 10 μM 120 h 20% d^‡; Adult worms Sm, dead ([9]; 12.5 μM, 120 h): 12.5 μM 120 h 53% d^‡
